This is a sample that favours compounds with a hit; in the whole collection about 3.1% have one here.
Ecoli rRNA inh: reduced GFP signal of wild-type E. coli, primary screen, bacterial rRNA inhibitor project, GFP/RFP fluorescence, OD600, single point | AID 720706, 2013 | GFP signal change (wild-type ribosome), % (concentration not given with the values) | E. coli WT GFP vs humanized-ribosome RFP mutants, 24 h; active compounds read low; DMSO median 0, no signal -100 | actives 1.6% (n = 350,000);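 active = significant combined selectivity score with lowered wild-type GFP, culture density cut under 30%, mutant RFP and density less affected; inactive = any of these conditions unmet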
CFTR F508del cor: F508del CFTR correction, initial screen, CFBE line, single point. CFBE cells, YFP halide quenching; stimulated with forskolin plus potentiator P3; % fluorescence drop versus neutral controls. activity (quench increase), % at 7.58 µM. actives 0.36% (n = 350,000);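 active = mean added fluorescence quench of at least 8% versus neutral control, with both replicates also reaching 8%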;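 note: cells transiently co-express mutant CFTR-F508del with the halide-sensitive YFP; corrector assay measuring rescue of mutant channel to the surface after 24 h compound exposure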
Cneo AK release: Cryptococcus neoformans cell lysis inducers, primary screen, AK release luminescence, single concentration; actives 0.2% (n = 360,000); lysis activity, % at 15 µM; C. neoformans lysis, adenylate kinase release luminescence, 4 h; normalised: neutral wells 0, clomiphene wells 100;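 active = mean lysis activity across replicates of at least 80%, whatever share of replicates individually reach that level; inactive = mean lysis activity below 80%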
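Test system: log-phase Cryptococcus neoformans yeast cells; Quantity: yeast cell density of 5 × 10^6 cells/mL; Buffer or medium: YPD; Doses: single compound concentration per well; Timing: 4 h at 37 °C static, read 1 h later; Measured by: AK luminescence; Read-out basis: lysis from increased AK signal; Control set: Clomiphene as positive control.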
miR122 inh: miR-122 Renilla sensor signal increase in Huh7, primary screen, miR-122 inhibitor project, cell-based, single point, plate reader; Huh7 miR-122 Renilla luciferase sensor, 48 h; neutral wells = 0, positive control = 100; activation (reporter increase), % at 12.5 µM; actives 0.3% (n = 340,000);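 active = mean replicate activation score at least 90 and every replicate individually at or above 90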;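 note: higher luciferase means less miR-122 activity so hits act as miR-122 inhibitors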
GSIS activator: GLuc luminescence reporter in INS-1E cells, primary screen for activators of glucose-dependent secretion of insulin; actives 0.61% (n = 370,000); activation, % at 16.6 µM; INS-1E GLuc reporter insulin secretion, 2-3 h;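 active = lowest replicate activation of at least 40%, so every replicate reaches that level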
HIV Env fusion: inhibitors of HIV-1 Env-driven cell-cell fusion, primary screen, HeLa-JRFL effector, CEM21 target cells, luciferase | inhibition, % at 12.3 µM | actives 1.1% (n = 360,000) | AID 651610, 2012;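 active = mean replicate inhibition score of at least 50 and every replicate individually at or above 50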
Each line names hits and unclear results; the compound was inactive in the other large screens; ! = not active in a repeat.

Cc1ncc(C(=O)O)n1C(C)c1ccccc1 (stereo unspecified)	none (no result: miR122 inh)
O=C(Nc1ccc2ccccc2c1)c1nn(C23CC4CC(CC(C4)C2)C3)cc1Br	none (no result: Ecoli rRNA inh, CFTR F508del cor)
Cc1nn(Cc2ccc(Cl)cc2Cl)c(Cl)c1C(=O)O	none (no result: Cneo AK release, miR122 inh)
CC[n+]1c(/C=C/C=C/c2ccc(N(C)C)cc2)sc2ccccc21	none
CCOC(=O)c1cncn1[C@@H](C)c1ccccc1	CFTR F508del cor 8.9 (no result: Ecoli rRNA inh, GSIS activator)
CC(C)c1cc(Br)c(NC(=O)Nc2cccnc2)c(Br)c1	GSIS activator 115
CCCC(=O)NC(Oc1ccccc1Cl)C(Cl)(Cl)Cl (stereo unspecified)	Ecoli rRNA inh -20 (no result: Cneo AK release, miR122 inh, HIV Env fusion)
CC(=O)OC1(C)CC(C)C(=O)C(C(O)CC2CC(=O)NC(=O)C2)C1 (stereo unspecified)	Cneo AK release 98 (no result: Ecoli rRNA inh, GSIS activator, HIV Env fusion)
COc1ccc2[nH]c(C)c(CCNCc3cccnc3)c2c1	none (no result: HIV Env fusion)
S=C(NCCc1ccccc1)N1Cc2cc(Br)ccc2-n2nncc2C1	HIV Env fusion 56.7
C[C@]12CCC(=O)C=C1C=CC1C2CC[C@@]2(C)C1CC[C@@H]2O (stereo partly specified)	none
CC(C)(C)c1cc([N+](=O)[O-])cc(C(C)(C)C)c1O	HIV Env fusion 58 (no result: Cneo AK release, miR122 inh)
Cc1nc(Cl)sc1C(=O)Nc1ccc2ccccc2c1	Ecoli rRNA inh -31 (no result: Cneo AK release, miR122 inh, HIV Env fusion)
COc1ccc(CNCCc2c[nH]c3ccccc23)c(OC)c1C	HIV Env fusion 71
CC=Cc1ccc2n(c1=O)C[C@@H]1[C@@H](CO)[C@H](C(=O)OC)[C@H]2N1C(=O)CC1CC1 (mixture of isomers)	none (no result: HIV Env fusion)
CCOc1cccc(CNCCc2c(C)[nH]c3ccc(OC(F)(F)F)cc23)c1O	HIV Env fusion 62
COc1ccc(CNCCc2ccccc2F)c(OC)c1C	none
CC(=O)OC(C)(C)/C=C/C(=O)C(C)(O)C1C(O)CC2(C)C3CC=C4C(CC(O)C(=O)C4(C)C)C3(C)C(=O)CC12C (stereo unspecified)	HIV Env fusion 65.2 (no result: Ecoli rRNA inh, Cneo AK release)
COc1ccc(-c2ccc3c(c2)CN(C(=O)CCc2ccccc2)Cc2cnnn2-3)cc1	none
CC(=O)OC1C(=O)OCC23CCC4(C)OC4C2OC2CC(OC(=O)C=CC=CC(=O)OCCC1C)C3(C)C21CO1 (stereo unspecified)	HIV Env fusion 77 (no result: Cneo AK release, miR122 inh, GSIS activator)
CN1CCN(c2cc([N+](=O)[O-])ccc2Cl)CC1	none (no result: Cneo AK release, miR122 inh)
Cc1[nH]c2ccc(OC(F)(F)F)cc2c1CCNCc1cccc([N+](=O)[O-])c1	HIV Env fusion 67
CC(=O)OC1CC(OC2C(O)CC(OC3C(O)CC(OC4CCC5(C)C(CCC6C5CCC5(C)C(C7=CC(=O)OC7)CCC65O)C4)OC3C)OC2C)OC(C)C1OC1OC(CO)C(O)C(O)C1O (stereo unspecified)	HIV Env fusion 69 (no result: Ecoli rRNA inh, Cneo AK release, GSIS activator)
CC[n+]1c(/C=C/N(C)c2ccccc2)sc2ccc(Cl)cc21	HIV Env fusion 79.0 (no result: Ecoli rRNA inh, CFTR F508del cor, miR122 inh)
Cc1ccc(OCC(=O)Nc2ccc(Cl)cc2C(=O)c2ccccc2)cc1	none (no result: Ecoli rRNA inh, CFTR F508del cor, Cneo AK release)
CCOC(=O)C1C(OC(=O)c2ccccc2)CC2CCC1N2C (stereo unspecified)	GSIS activator 41 (no result: HIV Env fusion)
FC(F)(F)CN1C[C@@H]2C(c3ccccc3)[C@H](C1)N2CC1CC1 (stereo partly specified)	none (no result: CFTR F508del cor, Cneo AK release, miR122 inh, HIV Env fusion)
NC(=S)c1cn(C2OC(CO)C(O)C2O)c2ncnc(N)c12 (stereo unspecified)	HIV Env fusion 90.1 (no result: miR122 inh)

Compound activity from PubChem BioAssay.
